Where no end group is shown, it is not given here.

The test system of assay [1] is IA^g7. Particulars: natural R at p9; ref [16]; cited from earlier work.
Assay [2] has as its system NOD mouse type B insulin-reactive CD4 T cells. The assay can be described thus: IL-2 secretion. Format: cell-based. The conditions noted are these: sample titration, IL-2 after 24 h (Fig. 2A). The procedure, abridged: (§1)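 Equal numbers of T-cell hybridomas or TCR-transduced avatars and paraformaldehyde-fixed M12.C3.g7 (IAg7) B-lymphoma APCs are cultured overnight with peptide titrations up to 100 μg/mL. Peptides have B:19 C→A and are >95% pure, with an IAg7-binding HEL peptide as negative control. IL-2 is read by HT-2 growth/survival or ELISA. Potency is the log10 shift of parallel third-order polynomial fits versus WT8E9R (=1), averaged over three titrations.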

Assay [3] deals with NOD mouse type A insulin-reactive CD4 T cells. The experiment in a line: IL-2 secretion. It is filed as cell-based. Particulars: sample titration, IL-2 after 24 h (Fig. 2A). In outline: as §1
Assay [4] relates to CD4 T cells of human T1D patients. Particulars: HLA-DQ8; ref [14], [15]; cited from earlier work.

Take SHLVEALYLVCGERG [B:9–23]: the “binding to IA^g7 in R3” value in assay [1] was “greatly interferes with binding”.
With “8E9E: soluble mutated B:12–22 peptide, p9 R to E, B:19 C changed to A”, the “potency compared with WT8E9R” value in assay [2] was “no better than the WT peptide”. The “potency relative to WT8E9R” value in assay [3] is given as “about 100 ×”.
Consider “B:11–23 peptide: versions of the B:11–23 peptide (identical between mice and humans) presented by DQ8 (LVEALYLVCGERG; ends and bridges not checked; UniProt P01308 35-47, looked up, fragment)”, for which the “human T-cell response to peptide bound to DQ8” value in assay [4] is “only when B:22R is mutated to E”.
In the case of “B:22R to E mutated peptide: B:9–23 peptide with B:22R (p9) mutated to E, earlier work”, the “human T-cell response to peptide bound to DQ8” value in assay [4] is reported as “dramatically improved T-cell response”.

The record behind these values is PMC5776820 (Proceedings of the National Academy of Sciences of the …, 2017).
